Legend:
[1] = test system: Rattus norvegicus; experiment: (§1) AUC in Sprague-Dawley rat at 10 mg/kg, iv; type: ADME, organism-based, Plasma; design: dose 10 mg/kg, route intravenous; settings: in vivo
How it was run: (§2)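 Sprague–Dawley rats dosed as a solution in water/PEG200/EtOH (3:6:1), intravenously at 10 mg/kg or orally at 20 mg/kg. Plasma AUC of intact compound; total clearance also derived from iv data and bioavailability from po/iv AUC.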

[2] = test system: Rattus norvegicus; experiment: (§3) AUC in Sprague-Dawley rat at 20 mg/kg, po; type: ADME, organism-based, Plasma; design: dose 20 mg/kg, route oral; settings: in vivo; how it was run: as §2
[3] = test system: Mus musculus; experiment: Antagonist effect on estrogen activity assessed as inhibition of estrogen-stimulated uterine weight gain in ovariectomized mouse at 1 mg/kg, po; type: functional
How it was run: (§4)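 Ovariectomized mice given 0.1 lg 17b-estradiol benzoate sc in peanut oil plus oral test compound in 5% gum arabic-water suspension, once daily for three consecutive days. Uteri weighed about 24 h after last dose. % inhibition = 100·(1−(T−C)/(E−C)), using uterine weight gain per body weight. C is vehicle. Mean ± SEM.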

[4] = test system: Mus musculus; experiment: Antagonist effect on estrogen activity assessed as inhibition of estrogen-stimulated uterine weight gain in ovariectomized mouse at 3 mg/kg, po; type: functional; how it was run: as §4
[5] = test system: Mus musculus; experiment: Antagonist effect on estrogen activity assessed as inhibition of estrogen-stimulated uterine weight gain in ovariectomized mouse at 10 mg/kg, po; type: functional; how it was run: as §4
[6] = target: T1, Estrogen receptor (Homo sapiens) (UniProt P03372); experiment: Displacement of [3H]estradiol from recombinant ERalpha relative to estradiol
T1 sequence (whole entry): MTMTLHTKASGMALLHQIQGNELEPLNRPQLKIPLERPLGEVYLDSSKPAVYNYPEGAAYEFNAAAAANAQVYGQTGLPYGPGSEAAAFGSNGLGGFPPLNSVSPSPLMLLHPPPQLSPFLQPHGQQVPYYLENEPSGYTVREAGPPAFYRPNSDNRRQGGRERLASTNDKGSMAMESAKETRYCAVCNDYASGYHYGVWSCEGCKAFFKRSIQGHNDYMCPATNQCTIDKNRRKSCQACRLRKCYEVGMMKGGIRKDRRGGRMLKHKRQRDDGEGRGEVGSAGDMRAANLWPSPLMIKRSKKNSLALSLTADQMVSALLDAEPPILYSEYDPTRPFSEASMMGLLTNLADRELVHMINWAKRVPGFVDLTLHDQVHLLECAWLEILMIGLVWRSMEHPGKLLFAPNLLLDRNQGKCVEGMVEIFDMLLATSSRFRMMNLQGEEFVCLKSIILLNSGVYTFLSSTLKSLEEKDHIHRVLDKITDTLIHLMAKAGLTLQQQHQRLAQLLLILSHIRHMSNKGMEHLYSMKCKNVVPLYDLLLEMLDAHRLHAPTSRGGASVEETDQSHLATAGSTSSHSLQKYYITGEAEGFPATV
How it was run: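 Competitive radiometric binding assay using human recombinant ERα, with [3H]estradiol displaced by the test compound. Result is expressed as relative binding affinity (%), with estradiol set to 100.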

[7] = test system: Mus musculus; experiment: Agonist effect on estrogen activity assessed as stimulation of uterine weight gain in ovariectomized mouse at 17 mg/kg, sc relative to control; type: functional; settings: route subcutaneous
How it was run: (§5)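 Ovariectomized mice dosed sc once daily for three consecutive days with test compound in 10% EtOH-peanut oil. Uteri weighed about 24 h after last dose. Uterine weight gain per body weight expressed as % = 100·(T−C)/(E−C), E being the 17b-estradiol benzoate response and C vehicle. Mean ± SEM. Difference from vehicle tested by Student's t test (P < 0.05).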

[8] = as §1; type: ADME, organism-based, Plasma; design: dose 10 mg/kg, route intravenous; settings: Sprague-Dawley, plasma; how it was run: as §2
[9] = Total clearance in Sprague-Dawley rat at 10 mg/kg, iv; type: ADME, organism-based; design: dose 10 mg/kg, route intravenous; settings: in vivo
How it was run: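 Sprague–Dawley rats were given a single iv dose as a solution in water/PEG200/EtOH (3:6:1). Total clearance was derived alongside plasma AUC.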

[10] = as §3; type: ADME, organism-based, Plasma; design: dose 20 mg/kg, route oral; settings: Sprague-Dawley, plasma; how it was run: as §2
[11] = Bioavailability in Sprague-Dawley rat; type: ADME, organism-based; settings: in vivo
How it was run: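 Sprague–Dawley rats were given the compound as a solution in water/PEG200/EtOH (3:6:1), 10 mg/kg iv and 20 mg/kg po. Plasma AUC was determined for each route.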

[12] = AUC in CD1 mouse at 30 mg/kg, po; type: ADME, organism-based; design: dose 30 mg/kg, route oral; settings: plasma
How it was run: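 CD-1 mice dosed orally at 30 mg/kg as a suspension in 5% gum arabic. Plasma AUC measured for intact compound and separately for its 17-position metabolite (17-keto/17-hydroxy interconversion product).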

[13] = AUC in CD1 mouse at 10 mg/kg, iv; type: ADME, organism-based; design: dose 10 mg/kg, route intravenous; settings: plasma
How it was run: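 CD-1 mice dosed intravenously at 10 mg/kg as a solution in water/PEG200/EtOH (3:6:1). Plasma AUC of intact compound.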

[14] = Bioavailability in CD1 mouse; type: ADME, organism-based; settings: in vivo
How it was run: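 CD-1 mice were dosed orally at 30 mg/kg as a suspension in 5% gum arabic, and intravenously at 10 mg/kg as a solution in water/PEG200/EtOH (3:6:1). Plasma AUC of the intact compound was measured for each route. The 17-keto or 17-hydroxy metabolite was also monitored.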

[15] = AUC in cynomolgus monkey at 3 mg/kg, po; type: ADME, organism-based, Macaca fascicularis; design: dose 3 mg/kg, route oral; settings: plasma
How it was run: (§6)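 Cynomolgus monkeys given 3 mg/kg intravenously or orally as a solution in water/PEG200/EtOH (4:8:3). Plasma AUC of intact compound; after oral dosing the 17-position metabolite was also quantified, and bioavailability was calculated from po versus iv AUC.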

[16] = test system: Mus musculus; experiment: Agonist effect on estrogen activity assessed as stimulation of uterine weight gain in ovariectomized mouse at 50 mg/kg, sc relative to control; type: functional; settings: route subcutaneous; how it was run: as §5
[17] = AUC in cynomolgus monkey at 3 mg/kg, iv; type: ADME, organism-based, Macaca fascicularis; design: dose 3 mg/kg, route intravenous; settings: plasma; how it was run: as §6
[18] = Bioavailability in cynomolgus monkey; type: ADME, organism-based, Macaca fascicularis; settings: in vivo
How it was run: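 Cynomolgus monkeys received 3 mg/kg by both the oral and intravenous routes, as a solution in water/PEG200/EtOH (4:8:3). Plasma AUC of the intact compound and of the interconverting 17-keto/17-hydroxy metabolite was measured.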

Compound | RBA [6] | AUC [1] | AUC [2] | inhibition in vivo at 1 mg/kg [3] | inhibition in vivo at 3 mg/kg [4] | inhibition in vivo at 10 mg/kg [5] | Activity [7] | AUC [8] | clearance [9] | AUC [10] | bioavailability [11] | AUC [12] | AUC [13] | bioavailability [14] | AUC [15] | Activity [16] | AUC [17] | bioavailability [18]
C[C@]1(c2ccc(O)cc2)CSc2cc(O)ccc2[C@H]1CCCCCCCCC(CCCC(F)(F)C(F)(F)F)C(=O)O (stereo partly specified) |  | 228 µg·h/mL | 209 µg·h/mL | 11% | 41% | 77% |  |  |  |  |  |  |  |  |  |  |  | 
C[C@]12CC[C@@H]3c4ccc(O)cc4C[C@@H](CCCCCCCCC[S+]([O-])CCCC(F)(F)C(F)(F)F)[C@H]3[C@@H]1CC[C@@H]2O (stereo partly specified) [FULVESTRANT] |  | 5.3 µg·h/mL | 1.7 µg·h/mL | 11% | 29% | 54% |  |  |  |  |  |  |  |  |  |  |  | 
C[C@]12CC[C@@H]3c4ccc(O)cc4C[C@@H](CCCCCCCC[C@H](CCCC(F)(F)C(F)(F)C(F)(F)C(F)(F)F)C(=O)O)[C@H]3[C@@H]1CC[C@@H]2O | 1% |  |  | 58% | 88% | 103% | 3% | 254 µg·h/mL | 0.65 mL/min/kg | 190 µg·h/mL | 37% | 470 µg·h/mL | 447 µg·h/mL | 35% | 0.3 µg·h/mL |  |  | 
C[C@]12CC[C@@H]3c4ccc(O)cc4C[C@@H](CCCCCCCC[C@@H](CCCC(F)(F)C(F)(F)C(F)(F)C(F)(F)F)C(=O)O)[C@H]3[C@@H]1CCC2=O | 1% |  |  | 54% | 85% | 96% |  | 50 µg·h/mL |  | 32 µg·h/mL | 32% | 468 µg·h/mL | 389 µg·h/mL | 40% | 2.42 µg·h/mL | 1% | 77 µg·h/mL | 3.1%
C[C@]12CC[C@@H]3c4ccc(O)cc4C[C@@H](CCCCCCCCC(CCCC(F)(F)C(F)(F)C(F)(F)C(F)(F)F)C(=O)O)[C@H]3[C@@H]1CC[C@@H]2O (stereo partly specified) | 1.4% |  |  | 64% | 87% | 96% | 4% | 207 µg·h/mL | 0.817 mL/min/kg | 144 µg·h/mL | 35% |  |  |  |  |  |  | 
C[C@]12CC[C@@H]3c4ccc(O)cc4C[C@@H](CCCCCCCCC(CCC(F)(F)C(F)(F)C(F)(F)C(F)(F)F)C(=O)O)[C@H]3[C@@H]1CC[C@@H]2O (stereo partly specified) | 0.6% |  |  | 55% | 80% | 98% |  |  |  |  |  |  |  |  |  |  |  | 
C[C@]12CC[C@@H]3c4ccc(O)cc4C[C@@H](CCCCCCCC[C@@H](CCCC(F)(F)C(F)(F)C(F)(F)C(F)(F)F)C(=O)O)[C@H]3[C@@H]1CC[C@@H]2O | 1.1% |  |  | 59% | 93% | 99% | 4% | 146 µg·h/mL | 1.23 mL/min/kg | 98 µg·h/mL | 33% | 274 µg·h/mL | 244 µg·h/mL | 37% | 0.42 µg·h/mL |  | 88 µg·h/mL | 0.48%

Continued, in another order:

RBA [6] | Compound | AUC [1] | AUC [2] | inhibition in vivo at 1 mg/kg [3] | inhibition in vivo at 3 mg/kg [4] | inhibition in vivo at 10 mg/kg [5] | Activity [7] | AUC [8] | clearance [9] | AUC [10] | bioavailability [11] | AUC [12] | AUC [13] | bioavailability [14] | AUC [15] | Activity [16] | AUC [17] | bioavailability [18]
1.4% | C[C@]12CC[C@@H]3c4ccc(O)cc4C[C@@H](CCCCCCCCCC(CCCC(F)(F)C(F)(F)F)C(=O)O)[C@H]3[C@@H]1CC[C@@H]2O (stereo partly specified) |  |  | 22% | 30% | 80% |  |  |  |  |  |  |  |  |  |  |  | 
0.8% | C[C@]12CC[C@@H]3c4ccc(O)cc4C[C@@H](CCCCCCCCC(CCCC(F)(F)C(F)(F)F)C(=O)O)[C@H]3[C@@H]1CC[C@@H]2O (stereo partly specified) |  |  | 37% | 67% | 87% |  |  |  |  |  |  |  |  |  |  |  | 
0.7% | C[C@]12CC[C@@H]3c4ccc(O)cc4C[C@@H](CCCCCCCCCC(CCCC(F)(F)C(F)(F)C(F)(F)C(F)(F)F)C(=O)O)[C@H]3[C@@H]1CC[C@@H]2O (stereo partly specified) |  |  | 27% | 42% | 85% |  |  |  |  |  |  |  |  |  |  |  | 
0.7% | C[C@]12CC[C@@H]3c4ccc(O)cc4C[C@@H](CCCCCCCCCC(CCC(F)(F)C(F)(F)C(F)(F)C(F)(F)F)C(=O)O)[C@H]3[C@@H]1CC[C@@H]2O (stereo partly specified) |  |  | 27% | 49% | 92% |  |  |  |  |  |  |  |  |  |  |  | 

Source: ChEMBL document CHEMBL1149495, “Newly discovered orally active pure antiestrogens” (Bioorg Med Chem Lett, 2006)
